# Measurements published in ChEMBL document CHEMBL4052624, “Metallo-β-lactamase inhibitors by bioisosteric replacement: Preparation, activity and binding” (Eur J Med Chem, 2017).
# The source made the active and inactive calls. The rule behind the calls is not given here.
# Tests used:
# [1] = target: Beta-lactamase VIM-2 (Pseudomonas aeruginosa, UniProt Q9K2N0); assay: Inhibition of Pseudomonas aeruginosa 301-5473 6His-tagged VIM-2 (V27 to E268 residues) expressed in Escherichia coli BL21 Star(DE3) pLysS using nitrocefin as substrate preincubated for 5 mins followed by substrate addition by spectrophotometric analysis
# How it was run: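 Purified VIM-2 and GIM-1 were each used at 10 nM in 50 mM HEPES pH 7.2 with ZnCl₂ and BSA. Each enzyme was preincubated with inhibitor at 25 °C for 5 min, using sixteen concentrations in a 2-fold series. Nitrocefin was then added and the absorbance rise at 482 nm was read. Initial velocities, measured in triplicate, were fitted to log[inhibitor] vs response curves to give IC50. Line 3 is the ratio of the two IC50s.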
# [2] = tested on: Klebsiella pneumoniae; assay: Inhibition of Klebsiella pneumoniae NDM1 expressed in Escherichia coli SNO3 whole cells using imipenem as substrate at 250 uM preincubated for 20 mins followed by substrate addition measured every min up to 60 mins by spectrophotometric analysis relative to control
# How it was run: (§1)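 β-lactamase-negative E. coli SNO3 carrying blaVIM-2, blaGIM-1 or blaNDM-1 in pET26b(+). Hydrolysis of the reporter substrate followed as the initial slope over up to 60 min. Percent inhibition calculated from slopes relative to a no-inhibitor control; EDTA used as positive control.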
# [3] = Inhibition of Klebsiella pneumoniae 6His-tagged NDM1 (G36 to R280 residues) expressed in Escherichia coli BL21 Star(DE3) pLysS using imipenem as substrate preincubated for 5 mins followed by substrate addition by spectrophotometric analysis
# How it was run: (§2)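 His-tagged enzyme, TEV-cleaved, ~95% pure by SDS-PAGE. 10 nM enzyme with 16 inhibitor concentrations in a 2-fold series, in 50 mM HEPES pH 7.2 with ZnCl2 and BSA, preincubated 5 min at 25 °C. Then 100 µM substrate added: imipenem for NDM-1 read at 260 nm, nitrocefin for GIM-1 read at 482 nm. Initial rates in triplicate, fitted to a log[inhibitor] dose–response curve for IC50.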
# [4] = target: Beta-lactamase VIM-2 (Pseudomonas aeruginosa) (UniProt Q9K2N0); assay: Inhibition of Pseudomonas aeruginosa 301-5473 VIM-2 expressed in Escherichia coli SNO3 whole cells using nitrocefin as substrate at 250 uM preincubated for 20 mins followed by substrate addition measured every min up to 60 mins by spectrophotometric analysis relative to control; how it was run: as §1
# [5] = target: GIM-1 protein (Pseudomonas aeruginosa, UniProt Q704V1); assay: Inhibition of Pseudomonas aeruginosa 6His-tagged GIM-1 (Q19 to D250 residues) expressed in Escherichia coli BL21 Star(DE3) pLysS using nitrocefin as substrate preincubated for 5 mins followed by substrate addition by spectrophotometric analysis; how it was run: as §2
# [6] = target: GIM-1 protein (Pseudomonas aeruginosa) (UniProt Q704V1); assay: Inhibition of Pseudomonas aeruginosa GIM-1 expressed in Escherichia coli SNO3 whole cells using nitrocefin as substrate at 250 uM preincubated for 20 mins followed by substrate addition measured every min up to 60 mins by spectrophotometric analysis relative to control; how it was run: as §1
# [7] = tested on: Pseudomonas aeruginosa; assay: Selectivity ratio of IC50 for Pseudomonas aeruginosa 6His-tagged GIM-1 (Q19 to D250 residues) expressed in Escherichia coli BL21 Star(DE3) pLysS to IC50 for Pseudomonas aeruginosa 301-5473 6His-tagged VIM-2 (V27 to E268 residues) expressed in Escherichia coli BL21 Star(DE3) pLysS
# [8] = Selectivity ratio of IC50 for Pseudomonas aeruginosa 6His-tagged GIM-1 (Q19 to D250 residues) expressed in Escherichia coli BL21 Star(DE3) pLysS to IC50 for Klebsiella pneumoniae 6His-tagged NDM1 (G36 to R280 residues) expressed in Escherichia coli BL21 Star(DE3) pLysS
# [9] = tested on: Klebsiella pneumoniae; assay: Inhibition of NDM-1 in Klebsiella pneumoniae K66-45 assessed as potentiation of meropenem-induced antimicrobial activity by measuring meropenem MIC at 125 uM after 20 hrs (reference value: 32 to 64 mg/L)
# [10] = tested on: Pseudomonas aeruginosa; assay: Growth inhibition of Pseudomonas aeruginosa K34-7 after 20 hrs
# [11] = tested on: Klebsiella pneumoniae; assay: Growth inhibition of Klebsiella pneumoniae K66-45 after 20 hrs
# [12] = tested on: Escherichia coli; assay: Inhibition of VIM-29 in Escherichia coli 50639799 assessed as potentiation of meropenem-induced antimicrobial activity by measuring meropenem MIC at 125 uM after 20 hrs (reference value: 8 to 32 mg/L)
# [13] = target: Beta-lactamase VIM-2 (Pseudomonas aeruginosa) (UniProt Q9K2N0); assay: Inhibition of VIM-2 in Pseudomonas aeruginosa K34-7 assessed as potentiation of meropenem-induced antimicrobial activity by measuring meropenem MIC at 125 uM after 20 hrs (reference value: 32 to 64 mg/L)
# [14] = tested on: Escherichia coli; assay: Growth inhibition of Escherichia coli 50639799 after 20 hrs
# Chain of GIM-1 protein (Pseudomonas aeruginosa) (Q704V1 as listed by the source): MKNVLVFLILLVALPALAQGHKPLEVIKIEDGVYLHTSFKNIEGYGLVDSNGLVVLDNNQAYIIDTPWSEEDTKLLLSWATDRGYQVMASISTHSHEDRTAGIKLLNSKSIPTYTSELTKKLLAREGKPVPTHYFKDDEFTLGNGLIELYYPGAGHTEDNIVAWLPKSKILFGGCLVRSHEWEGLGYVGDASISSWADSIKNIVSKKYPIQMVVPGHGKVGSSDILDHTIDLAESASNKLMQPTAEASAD
# Chain of GIM-1 protein (Q704V1 whole entry, the tested form may be a part): as the sequence (Q704V1 as listed by the source) above
Structure (SMILES),IC50 [1],inhibition [2],IC50 ([3]; read-out: IC50),inhibition [4],IC50 ([5]; read-out: IC50),inhibition [6],Ratio IC50 [7],Ratio IC50 [8],MIC [9],MIC [10],MIC [11],MIC [12],MIC [13],MIC [14],IC50 [3],IC50 [5]
O=P(O)(O)C(CO)CCCCc1ccccc1 (configuration not stated),4.5 µM,4%,127 µM,88%,> 10 µM,14%,,,,,,,,,,
O=P(O)(O)C(CO)CCc1ccccc1 (configuration not stated),27 to 35 µM,3.75%,59 µM,61%,99 µM,23%,,,,,,,,,,
O=P(O)(O)C(CS)CCCCc1ccccc1 (configuration not stated),8.6 µM,42%,8.5 µM,94%,16 µM,31%,2 to 4,2 to 4,,,,,,,,
CC(=O)SCC(CCc1ccccc1)P(=O)(O)O (configuration not stated),2.3 µM,39%,2.9 µM,94%,12 µM,40%,,,,,,,,,,
O=P(O)(O)C(CS)CCCc1ccccc1 (configuration not stated),33.2 µM,45%,7.1 µM,95%,28 µM,46%,,,32 µg/mL,1000 µg/mL,1000 µg/mL,1 µg/mL,32 µg/mL,> 1000 µg/mL,,
CCOP(=O)(OCC)C(CS)CCCc1ccccc1 (configuration not stated),0.38 µM,62%,1.8 µM,79%,0.31 µM,48%,,,32 µg/mL,> 500 µg/mL,> 500 µg/mL,8 µg/mL,32 µg/mL,,,
CC(=O)SCC(CCCCc1ccccc1)P(=O)(O)O (configuration not stated),1.8 µM,37%,2.5 µM,97%,20 µM,50%,,,32 µg/mL,> 500 µg/mL,> 500 µg/mL,2 µg/mL,32 µg/mL,,,
CC(=O)SCC(CCCc1ccccc1)P(=O)(O)O (configuration not stated),4.7 µM,38%,6.6 µM,95%,26 µM,37%,,,32 µg/mL,> 500 µg/mL,> 500 µg/mL,1 µg/mL,32 µg/mL,> 1000 µg/mL,,
CC(=O)SCC(Cc1ccccc1)c1nnn[nH]1 (configuration not stated),67 µM,32%,81 µM,76%,203 µM,55%,,,,,,,,,,
CCOP(=O)(OCC)C(CCc1ccccc1)CSC(C)=O (configuration not stated),133 µM,inactive,,17%,18 µM,25%,,,,,,,,,,
CC(=O)SCC(CCCc1ccccc1)c1nnn[nH]1 (configuration not stated),42 µM,,144 µM,77%,162 to 163 µM,20%,,,,,,,,,,
c1ccc(CCCC(CSC2CCCCC2)c2nnn[nH]2)cc1 (configuration not stated),5 µM,inactive,10 µM,73%,36 to 162 µM,8%,,,,,,,,,,
CCOP(=O)(OCC)C(CO)CCCCc1ccccc1 (configuration not stated),> 10 µM,1%,> 10 µM,inactive,280 µM,4%,,,,,,,,,,
CCOP(=O)(OCC)C(CS)CCCCc1ccccc1 (configuration not stated),1.67 µM,,,,,,,,,,,,,,Nd(Insoluble),Nd(Insoluble)
O=P(O)(O)C(CO)CCCc1ccccc1 (configuration not stated),34 µM,,77 µM,66%,> 10 µM,16%,,,,,,,,,,
CCOP(=O)(OCC)C(CCCc1ccccc1)CSC(C)=O (configuration not stated),34 µM,inactive,,14%,26 µM,21%,,,64 µg/mL,> 1000 µg/mL,> 1000 µg/mL,4 to 8 µg/mL,32 µg/mL,> 1000 µg/mL,,
CCOP(=O)(OCC)C(CO)CCCc1ccccc1 (configuration not stated),> 10 µM,inactive,> 10 µM,inactive,> 10 µM,inactive,,,,,,,,,,
O=P(O)(O)C(CS)CCc1ccccc1 (configuration not stated),7.8 µM,42%,5.9 µM,92%,23 µM,37%,2 to 4,2 to 4,32 µg/mL,> 500 µg/mL,> 500 µg/mL,4 µg/mL,32 µg/mL,,,
CCOP(=O)(OCC)C(CO)CCc1ccccc1 (configuration not stated),> 10 µM,,> 10 µM,,> 10 µM,,,,,,,,,,,
CCOP(=O)(OCC)C(CCCCc1ccccc1)CSC(C)=O (configuration not stated),20 µM,inactive,,12%,13 µM,25%,,,,,,,,,,
SCC(CCCc1ccccc1)c1nnn[nH]1 (configuration not stated),28 µM,16%,12 µM,67%,68 µM,25%,,,,,,,,,,
